In ChEMBL document CHEMBL1671718, “Anti-Pseudomonas activity of frog skin antimicrobial peptides in a Caenorhabditis elegans infection model: a plausible mode of action in vitro and in vivo” (Antimicrob Agents Chemother, 2010):
Values after ≈ are worked out from the molar mass of the structure shown. Active and inactive are the calls of the source. No cut-off for these calls is given here. Where a SMILES comes first, the peptide text is derived from it.

Tests used:
[1] = tested on: Pseudomonas aeruginosa; assay: Antibacterial activity against multidrug-resistant Pseudomonas aeruginosa clinical isolate by broth microdilution method; format: functional
Outline: (§1)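 Adapted CLSI broth microdilution in Mueller-Hinton broth; mid-log bacteria at 2 × 10^6 CFU/ml mixed 1:1 with peptide dilutions (2-fold series from 20% ethanol stocks, 1–64 μM). Growth read by absorbance at 595 nm after 18–20 h at 37°C; MIC = lowest concentration giving 100% growth inhibition.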

[2] = tested on: Pseudomonas aeruginosa; assay: Bactericidal activity against multidrug-resistant Pseudomonas aeruginosa clinical isolate assessed as concentration required for >= 3 log10 CFU/ml reduction in viable bacteria in Mueller-Hinton broth after 90 mins; format: functional; conditions: 1.5 h
Outline: (§2)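 Exponential-phase bacteria resuspended at 1 × 10^7 CFU/ml in MHB or PBS; 10 μl incubated with 2-fold peptide dilutions (2–64 μM) in 100 μl, 37°C, 90 min, then plated on LB agar and counted after overnight growth. Value = concentration giving ≥3 log10 CFU/ml reduction. Solvent control 0.6% ethanol.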

[3] = tested on: Pseudomonas aeruginosa; assay: Bactericidal activity against multidrug-resistant Pseudomonas aeruginosa clinical isolate assessed as concentration required for >= 3 log10 CFU/ml reduction in viable bacteria in phosphate-buffer saline containing 150 mM sodium salt after 90 mins; format: functional; conditions: 1.5 h; outline: as §2
[4] = Toxicity in human RBC assessed as hemolytic activity at 64 uM; format: cell-based, Erythrocyte; conditions: red blood cells, read-out: Activity
[5] = tested on: Pseudomonas aeruginosa; assay: Antibacterial activity against multidrug-resistant Pseudomonas aeruginosa clinical isolate infected in Caenorhabditis elegans assessed as worm survival at 0.01 nM after 48 hrs; format: functional, organism-based
[6] = Toxicity in human RBC assessed as hemolytic activity <32 to 64 uM; format: cell-based; conditions: erythrocyte
[7] = tested on: Pseudomonas aeruginosa; assay: Antibacterial activity against multidrug-resistant Pseudomonas aeruginosa clinical isolate assessed as reduction in viable bacterial count at MIC after 5 mins by time-kill analysis; format: functional
Outline: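 Bacteria grown in MHB at 37°C, diluted into PBS (about 1 × 10^5 CFU in 100 μl), incubated at 37°C with peptide at its MIC; 10 μl samples taken at intervals, diluted in MHB, plated on LB agar, CFU counted after overnight growth. Controls untreated or 0.6% ethanol solvent; three independent experiments, mean ± SD.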

[8] = Toxicity in human RBC assessed as hemolytic activity upto 64 uM; format: cell-based; conditions: erythrocyte
Outline: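 Fresh erythrocytes from healthy human donors, washed three times in 0.9% NaCl, used as a 5% (vol/vol) final suspension. Peptides were dissolved in 20% ethanol and tested at 2 to 64 μM, with agitation at 37°C for 40 min. Hemoglobin release was read as supernatant absorbance at 540 nm. The blank was solvent at 0.6% final; hypotonic lysis gave 100%.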

[9] = tested on: Pseudomonas aeruginosa; assay: Antibacterial activity against multidrug-resistant Pseudomonas aeruginosa clinical isolate infected in Caenorhabditis elegans assessed as increase in worm survival at 0.3 nM after 40 hrs relative untreated control; format: functional
Outline: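 N2 young adults infected 6 h at 25°C on modified NGM lawns of clinical isolate, washed in M9, 15 worms/well in 50 μl S medium with E. coli OP50 plus peptide (0.3 or 0.01 nM depending on peptide); 40 h at 25°C. Dead = no movement or muscle tone; at least three experiments, mean ± SD.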

[10] = tested on: Pseudomonas aeruginosa; assay: Antibacterial activity against multidrug-resistant Pseudomonas aeruginosa clinical isolate infected in Caenorhabditis elegans assessed as reduction in viable bacterial count in intestinal lumen after 24 hrs by agar plate assay relative to untreated worm; format: functional
Outline: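 Worms infected 6 h, then on OP50 NGM plates with 0.5 nM peptide added. Before and after 1 day, 10 worms per replicate washed three times in M9 with 20 μg/ml gentamicin, lysed in M9–1% Triton X-100, and plated on LB with 100 μg/ml ampicillin; CFU counted after overnight growth at 37°C. At least three experiments.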

[11] = tested on: Pseudomonas aeruginosa; assay: Antibacterial activity against multidrug-resistant Pseudomonas aeruginosa clinical isolate infected in Caenorhabditis elegans assessed as increase in worm survival within 6 days agar plate assay relative to untreated worm; format: functional
Outline: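 Worms infected 6 h, washed in M9, 15 per 3.5-cm NGM plate with E. coli OP50, moved daily to fresh plates freshly spread with 200 μl of 0.5 nM peptide. Death scored as absence of touch-provoked movement over 6 days versus untreated infected worms; at least three experiments.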

[12] = tested on: Pseudomonas aeruginosa; assay: Antibacterial activity against Pseudomonas aeruginosa ATCC 15692 by broth microdilution method; format: functional; outline: as §1
[13] = tested on: Pseudomonas aeruginosa; assay: Antibacterial activity against Pseudomonas aeruginosa ATCC 15692 expressing GFP infected in Caenorhabditis elegans assessed as reduction in viable bacterial count in intestinal lumen after 90 mins by fluorescence microscopy; format: functional, organism-based
Outline: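 Nematodes infected 16 h with GFP-expressing ATCC 15692 (plasmid pSMC21, ampicillin-selected), moved to OP50 NGM plates with or without 0.5 nM peptide; after 90 min, gut fluorescence viewed by epifluorescence stereomicroscopy (GFP2 filter, ×60).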

[14] = tested on: Pseudomonas aeruginosa; assay: Induction of membrane permeation on multidrug-resistant Pseudomonas aeruginosa clinical isolate infected in Caenorhabditis elegans assessed as increase in membrane permeability assessed as increase in membrane permeability by Sytox green dye influx assay; format: functional, organism-based
Outline: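 N2 adults infected 16 h, washed in M9, held about 24 h at 25°C on K medium agar to expand gut bacteria (about 1,000 CFU/worm). 200 worms per well in 300 μl K medium with 1 μM Sytox Green, 5 min in the dark; 10 nM peptide added, fluorescence (485/535 nm) read at 25°C until plateau (about 40 min). Controls: 0.3% ethanol-treated infected worms and uninfected worms; two experiments.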

[15] = tested on: Escherichia coli; assay: Induction of membrane permeation on GFP expressing Escherichia coli OP50 infected in Caenorhabditis elegans assessed as increase in membrane permeability assessed as increase in membrane permeability after 16 hrs post dose by Sytox green dye influx assay; format: functional, organism-based
[16] = Toxicity in human RBC assessed as hemolytic activity at 32 uM; format: cell-based, Erythrocyte; conditions: red blood cells, read-out: Activity
[17] = tested on: Caenorhabditis elegans; assay: Toxicity in multidrug-resistant Pseudomonas aeruginosa clinical isolate infected Caenorhabditis elegans induction of worm mortality at >0.01 nM after 48 hrs; format: organism-based; conditions: in vivo

Row | SMILES | MIC [1] | MIC [2] | MIC [3] | hemolysis at 64 µM [4] | Activity [5] | Activity [6] | CFU/ml [7] | Activity [8] | fold change (FC) [9] | fold change (FC) [10] | fold change (FC) [11] | MIC [12] | Activity [13] | Activity [14] | Activity [15] | hemolysis at 32 µM [16] | Activity [10] | Activity [17]
1 | CC[C@H](C)[C@H](NC(=O)CNC(=O)[C@H](CO)NC(=O)[C@H](CC(C)C)NC(=O)[C@@H](NC(=O)[C@H](CCCCN)NC(=O)CNC(=O)[C@@H](NC(=O)[C@H](CC(C)C)NC(=O)[C@@H]1CCCN1C(=O)[C@H](CC(C)C)NC(=O)[C@@H](N)Cc1ccccc1)[C@@H](C)CC)C(C)C)C(=O)N[C@@H](CC(C)C)C(N)=O (H-FLPLIGKVLSGIL-NH2) | > 64 µM | > 64 µM | > 64 µM | 12% | inactive | Non-toxic |  |  |  |  |  |  |  |  |  |  |  | 
2 | CC[C@H](C)[C@H](NC(=O)CN)C(=O)N[C@@H](Cc1ccccc1)C(=O)N[C@@H](CO)C(=O)N[C@@H](CCCCN)C(=O)N[C@@H](CC(C)C)C(=O)N[C@@H](C)C(=O)NCC(=O)N[C@@H](CCCCN)C(=O)N[C@@H](CCCCN)C(=O)N[C@H](C(=O)N[C@@H](CCCCN)C(=O)N[C@@H](CC(N)=O)C(=O)N[C@@H](CC(C)C)C(=O)N[C@@H](CC(C)C)C(=O)N[C@H](C(=O)N[C@@H](CO)C(=O)NCC(=O)N[C@@H](CC(C)C)C(=O)N[C@@H](CCCCN)C(=O)NCC(N)=O)[C@@H](C)CC)[C@@H](C)CC (H-GIFSKLAGKKIKNLLISGLKG-NH2) | 4 µM (≈ 8.74 µg/mL) | 16 µM (≈ 35 µg/mL) | 4 µM |  | inactive |  | 998000 | Non-toxic |  |  |  |  |  |  |  |  |  | 
3 | CC[C@H](C)[C@H](NC(=O)CN)C(=O)N[C@@H](Cc1ccccc1)C(=O)N[C@@H](CO)C(=O)N[C@@H](CCCCN)C(=O)N[C@@H](CC(C)C)C(=O)N[C@@H](C)C(=O)NCC(=O)N[C@@H](CCCCN)C(=O)N[C@@H](CCCCN)C(=O)N[C@@H](CC(C)C)C(=O)N[C@@H](CCCCN)C(=O)N[C@@H](CC(N)=O)C(=O)N[C@@H](CC(C)C)C(=O)N[C@@H](CC(C)C)C(=O)N[C@H](C(=O)N[C@@H](CO)C(=O)NCC(N)=O)[C@@H](C)CC (H-GIFSKLAGKKLKNLLISG-NH2) | 8 µM (≈ 15.1 µg/mL) | 64 µM (≈ 121 µg/mL) | 16 µM |  | inactive |  | 950000 | Non-toxic | 4 | 5 | 2 | 8 µM (≈ 15.1 µg/mL) | Active | Active | inactive |  |  | 
4 | CC[C@H](C)[C@H](NC(=O)[C@@H]1CCCN1C(=O)[C@H](CC(C)C)NC(=O)[C@@H](N)CC(C)C)C(=O)N[C@H](C(=O)NCC(=O)N[C@@H](CC(N)=O)C(=O)N[C@@H](CC(C)C)C(=O)N[C@@H](CC(C)C)C(=O)N[C@@H](CCCCN)C(=O)N[C@@H](CO)C(=O)N[C@@H](CC(C)C)C(=O)N[C@@H](CC(C)C)C(N)=O)C(C)C (H-LLPIVGNLLKSLL-NH2) | > 64 µM | > 64 µM | > 64 µM |  | inactive | Non-toxic |  |  | 4 |  |  | > 64 µM | Active |  |  | 5% | Active | 
5 | CC[C@H](C)[C@H](NC(=O)[C@H](CCCNC(=N)N)NC(=O)CNC(=O)[C@H](CC(C)C)NC(=O)[C@H](Cc1ccccc1)NC(=O)[C@H](CCCCN)NC(=O)[C@H](CO)NC(=O)[C@H](Cc1ccccc1)NC(=O)[C@H](Cc1c[nH]c2ccccc12)NC(=O)[C@H](CCC(N)=O)NC(=O)[C@@H](NC(=O)[C@@H](N)Cc1ccccc1)C(C)C)C(=O)N[C@@H](CC(C)C)C(N)=O [TEMPORIN L] (H-FVQWFSKFLGRIL-NH2) | 64 µM (≈ 105 µg/mL) | > 64 µM | 16 µM |  | inactive |  |  |  |  |  |  |  |  |  |  |  |  | Toxic
